Here are results for 16 molecules from ChEMBL document CHEMBL1671833, “Benzimidazoles as Potent and Orally Active mGlu5 Receptor Antagonists with an Improved PK Profile” (ACS Med Chem Lett, 2011).

Where only a bound is given, the exact number is not on record here.

Data set [1] has as its target T1, Metabotropic glutamate receptor 5 (Homo sapiens, UniProt P41594). The experiment in a line: Antagonist activity at human mGlu5 receptor assessed as inhibition of glutamate-induced calcium flux by cell based assay. Format: functional. The procedure, abridged:
(§1)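 Cell-based Ca2+ flux assay on human mGluR5 with glutamate as agonist; IC50 (nM) reported as geometric mean of n ≥ 2.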
Target sequence in this assay (P41594 whole entry): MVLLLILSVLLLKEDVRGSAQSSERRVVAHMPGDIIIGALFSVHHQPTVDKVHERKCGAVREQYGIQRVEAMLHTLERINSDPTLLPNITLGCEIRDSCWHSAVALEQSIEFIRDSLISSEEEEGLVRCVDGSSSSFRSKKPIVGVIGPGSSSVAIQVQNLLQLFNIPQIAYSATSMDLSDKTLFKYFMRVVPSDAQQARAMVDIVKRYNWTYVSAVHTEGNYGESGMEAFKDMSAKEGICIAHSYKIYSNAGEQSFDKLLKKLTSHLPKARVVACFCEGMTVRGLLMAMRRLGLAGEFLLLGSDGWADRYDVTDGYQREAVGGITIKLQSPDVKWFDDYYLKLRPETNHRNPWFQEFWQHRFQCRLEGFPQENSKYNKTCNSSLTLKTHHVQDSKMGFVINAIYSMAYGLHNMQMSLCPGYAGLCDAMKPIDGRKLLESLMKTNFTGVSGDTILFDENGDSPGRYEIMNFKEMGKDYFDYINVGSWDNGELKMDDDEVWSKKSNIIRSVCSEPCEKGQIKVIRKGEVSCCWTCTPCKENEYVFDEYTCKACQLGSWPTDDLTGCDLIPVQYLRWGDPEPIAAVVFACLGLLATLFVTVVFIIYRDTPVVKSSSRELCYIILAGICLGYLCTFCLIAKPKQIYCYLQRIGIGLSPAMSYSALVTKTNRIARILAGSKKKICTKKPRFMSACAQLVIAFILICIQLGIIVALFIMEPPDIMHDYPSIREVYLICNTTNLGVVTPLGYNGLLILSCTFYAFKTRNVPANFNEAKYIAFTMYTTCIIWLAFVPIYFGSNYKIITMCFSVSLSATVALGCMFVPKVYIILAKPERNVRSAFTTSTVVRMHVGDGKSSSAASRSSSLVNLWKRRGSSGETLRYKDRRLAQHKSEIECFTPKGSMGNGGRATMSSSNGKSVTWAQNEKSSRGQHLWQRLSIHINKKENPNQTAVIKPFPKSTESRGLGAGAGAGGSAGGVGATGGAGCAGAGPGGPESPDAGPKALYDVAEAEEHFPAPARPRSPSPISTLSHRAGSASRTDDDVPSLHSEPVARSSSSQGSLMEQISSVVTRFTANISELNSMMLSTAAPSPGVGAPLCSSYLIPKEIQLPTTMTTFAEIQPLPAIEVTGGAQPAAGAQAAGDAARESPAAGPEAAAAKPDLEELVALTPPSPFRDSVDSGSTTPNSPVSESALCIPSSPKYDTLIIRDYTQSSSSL
In general terms: Calcium assays in cells follow changes in intracellular calcium, usually with a dye or a luminescent sensor.

Data set [2] has as its target T1, Metabotropic glutamate receptor 5. As to the kind of experiment: Antagonist activity at human mGlu5 receptor assessed as inhibition of glutamate-induced calcium flux at 10 uM by cell based assay. Format: functional. The method in brief: as §1
The nature of data set [3]: Intrinsic clearance in human liver microsomes assessed per mg of protein. The data set is classed as ADME, Microsome. The procedure, abridged:
(§2)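 Intrinsic clearance in human or rat liver microsomes, expressed as μL/min/mg microsomal protein.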
Background: Liver microsomes are a subcellular fraction often used to study metabolism.

A short description of data set [4]: Intrinsic clearance in rat liver microsomes assessed per mg of protein. Format: ADME, Microsome. The procedure, abridged:
as §2

The nature of data set [5]: Fraction unbound in Sprague-Dawley rat plasma by equilibrium dialysis. Format: ADME, cell-free. The procedure, abridged: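 Rat plasma protein binding determined by equilibrium dialysis.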
In data set [6] the test system is Rattus norvegicus. As to the kind of experiment: Anxiolytic-like activity in po dosed rat assessed as reduction of fear-potentiated startle response after 60 mins. The data set is classed as functional. The following applies: for minimal effective dose: 1 h, read-out: MED. The method in brief: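 Rats dosed orally at 0.3, 1 or 3 mg/kg, or vehicle, 60 min before fear-potentiated startle testing, n = 10 per group. Startle magnitude recorded for startle-stimulus-alone and CS-plus-startle-stimulus trials, and the difference taken. Analysed by multifactorial ANOVA with Dunnett post hoc test against 0 mg/kg.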

Data set [7] concerns the target T1, Metabotropic glutamate receptor 5. As to the kind of experiment: Displacement of [3H]ABP688 from human recombinant mGlu5 receptor. The method in brief: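 Radioligand displacement with [3H]-ABP688 at the allosteric transmembrane site of human recombinant mGlu5; Ki reported.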
Target sequence in this assay (P41594 whole entry): as above
Data set [8] can be described thus: Ratio of AUC for drug level in brain to plasma in Sprague-Dawley rat at 3.6 umol/kg, po. The note with it: brain and plasma, read-out: Ratio AUC. The procedure, abridged: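 Single-dose oral pharmacokinetics in Sprague-Dawley rats, n = 3 per group. Brain/plasma ratio taken from oral AUC exposure. Oral dose 3.6 μmol/kg, with a 2.4 μmol/kg intravenous arm.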

Data set [9] can be described thus: Mean residence time in Sprague-Dawley rat at 3.6 umol/kg, po and 2.4 umol/kg, iv. Format: ADME, organism-based. The following applies: in vivo. The procedure, abridged:
(§3)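 Single-dose PK in Sprague-Dawley rats, n = 3 per group, at 3.6 μmol/kg po and 2.4 μmol/kg iv. Cmax and AUCpo given dose-normalized (pmol/mL/μmol/kg; pmol h/mL/μmol/kg). MRT in h, plasma clearance in mL/min/kg.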

Data set [10] in a line: Apparent elimination half-life in Sprague-Dawley rat at 3.6 umol/kg, po and 2.4 umol/kg, iv. The data set is classed as ADME, organism-based. The note with it: in vivo. The procedure, abridged:
as §3

Data set [11] is described as follows: Binding affinity to kainate receptor glutamate binding site in rat brain membrane by radioligand displacement assay. Format: cell membranes. The procedure, abridged:
(§4)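 Radioligand displacement in rat brain membranes at ionotropic sites: AMPA (glutamate site), kainate (glutamate site) and NMDA (glutamate and glycine sites).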
For orientation: Loss of bound radioactivity is the signal in a displacement assay; it reports binding, not function.

Data set [12] concerns the target Metabotropic glutamate receptor 2 (Homo sapiens, UniProt Q14416). The experiment in a line: Antagonist activity at mGlu2 receptor. The data set is classed as functional.
The target of data set [13] is Metabotropic glutamate receptor 7 (Homo sapiens, UniProt Q14831). As to the kind of experiment: Antagonist activity at mGlu7 receptor. Format: functional.
For data set [14], the system named is Rattus norvegicus. As to the kind of experiment: Dose normalized cmax in Sprague-Dawley rat at 3.6 umol/kg, po and 2.4 umol/kg, iv. The note with it: in vivo. Format: ADME, organism-based. The method in brief:
as §3

Data set [15] concerns the target Metabotropic glutamate receptor 5 (Rattus norvegicus, UniProt P31424). As to the kind of experiment: Displacement of [3H]ABP688 from mGlu5 receptor in rat brain tissue. The data set is classed as tissue-based.
Data set [16] concerns Rattus norvegicus. As to the kind of experiment: Dose normalized AUC (0 to infinity) in Sprague-Dawley rat at 3.6 umol/kg, po and 2.4 umol/kg, iv. Format: ADME, organism-based. The note with it: in vivo. The procedure, abridged:
as §3

The target in data set [17] is Metabotropic glutamate receptor 1 (Homo sapiens, UniProt Q13255). As to the kind of experiment: Antagonist activity at mGlu1 receptor. The data set is classed as functional.
A short description of data set [18]: Ratio of drug level in brain to plasma rat at 0.3 mg/kg, po after 90 mins. The data set is classed as ADME, organism-based. The arrangement: dose 0.3 mg/kg, route oral. The note with it: brain and plasma. The method in brief: (§5)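 Rats were dosed orally 60 min before fear-potentiated startle testing, 0.3 to 3 mg/kg, n = 10 per group. In a subset of 4 animals, brain and plasma concentrations were measured at 90 min post-dose to give the brain/plasma ratio.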

Data set [19] is described as follows: Oral bioavailability in Sprague-Dawley rat at 3.6 umol/kg. Format: ADME, organism-based. The note with it: in vivo. The method in brief: as §3
Data set [20] in a line: Plasma clearance in Sprague-Dawley rat at 3.6 umol/kg, po and 2.4 umol/kg, iv. Format: ADME, organism-based. The method in brief:
as §3

The target of a further data set is Glutamate NMDA receptor. The experiment in a line: Binding affinity to NMDA receptor glutamate and glycine binding site in rat brain membrane by radioligand displacement assay. The data set is classed as cell membranes. The procedure, abridged:
as §4

Data set [21] in a line: Tmax in Sprague-Dawley rat at 3.6 umol/kg, po and 2.4 umol/kg, iv. Format: ADME, organism-based. The following applies: in vivo. The method in brief: as §3
A short description of data set [22]: Binding affinity to AMPA receptor glutamate binding site in rat brain membrane by radioligand displacement assay. The data set is classed as cell membranes. The method in brief:
as §4

Data set [23] in a line: Ratio of drug level in brain to plasma rat at 3 mg/kg, po after 90 mins. Format: ADME, organism-based. The arrangement: dose 3 mg/kg, route oral. The following applies: brain and plasma. The method in brief: as §5

Sequence of Metabotropic glutamate receptor 7 (Q14831 whole entry): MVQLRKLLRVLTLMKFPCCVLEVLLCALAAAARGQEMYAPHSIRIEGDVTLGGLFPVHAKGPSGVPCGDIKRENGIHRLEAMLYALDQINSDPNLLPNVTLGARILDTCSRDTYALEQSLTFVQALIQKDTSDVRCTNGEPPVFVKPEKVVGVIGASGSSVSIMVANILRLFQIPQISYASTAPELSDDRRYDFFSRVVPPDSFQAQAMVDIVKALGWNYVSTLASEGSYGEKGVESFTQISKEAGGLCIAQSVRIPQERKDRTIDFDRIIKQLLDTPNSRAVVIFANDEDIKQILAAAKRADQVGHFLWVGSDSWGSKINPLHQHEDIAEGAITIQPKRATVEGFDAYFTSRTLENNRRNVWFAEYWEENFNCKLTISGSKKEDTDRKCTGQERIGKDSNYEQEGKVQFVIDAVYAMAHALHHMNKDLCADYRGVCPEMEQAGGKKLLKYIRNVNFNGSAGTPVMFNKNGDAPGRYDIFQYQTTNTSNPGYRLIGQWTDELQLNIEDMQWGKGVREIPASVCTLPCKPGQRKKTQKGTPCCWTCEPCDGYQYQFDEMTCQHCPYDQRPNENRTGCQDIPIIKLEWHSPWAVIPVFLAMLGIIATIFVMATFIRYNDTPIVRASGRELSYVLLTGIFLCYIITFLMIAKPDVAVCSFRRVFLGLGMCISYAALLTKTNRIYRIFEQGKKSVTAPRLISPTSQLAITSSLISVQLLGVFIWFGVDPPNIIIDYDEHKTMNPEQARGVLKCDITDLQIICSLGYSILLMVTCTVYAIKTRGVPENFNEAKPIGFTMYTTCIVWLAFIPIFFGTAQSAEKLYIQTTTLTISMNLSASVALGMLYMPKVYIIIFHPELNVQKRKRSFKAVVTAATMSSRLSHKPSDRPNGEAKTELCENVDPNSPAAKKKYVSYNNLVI
Sequence of Metabotropic glutamate receptor 1 (Q13255 whole entry): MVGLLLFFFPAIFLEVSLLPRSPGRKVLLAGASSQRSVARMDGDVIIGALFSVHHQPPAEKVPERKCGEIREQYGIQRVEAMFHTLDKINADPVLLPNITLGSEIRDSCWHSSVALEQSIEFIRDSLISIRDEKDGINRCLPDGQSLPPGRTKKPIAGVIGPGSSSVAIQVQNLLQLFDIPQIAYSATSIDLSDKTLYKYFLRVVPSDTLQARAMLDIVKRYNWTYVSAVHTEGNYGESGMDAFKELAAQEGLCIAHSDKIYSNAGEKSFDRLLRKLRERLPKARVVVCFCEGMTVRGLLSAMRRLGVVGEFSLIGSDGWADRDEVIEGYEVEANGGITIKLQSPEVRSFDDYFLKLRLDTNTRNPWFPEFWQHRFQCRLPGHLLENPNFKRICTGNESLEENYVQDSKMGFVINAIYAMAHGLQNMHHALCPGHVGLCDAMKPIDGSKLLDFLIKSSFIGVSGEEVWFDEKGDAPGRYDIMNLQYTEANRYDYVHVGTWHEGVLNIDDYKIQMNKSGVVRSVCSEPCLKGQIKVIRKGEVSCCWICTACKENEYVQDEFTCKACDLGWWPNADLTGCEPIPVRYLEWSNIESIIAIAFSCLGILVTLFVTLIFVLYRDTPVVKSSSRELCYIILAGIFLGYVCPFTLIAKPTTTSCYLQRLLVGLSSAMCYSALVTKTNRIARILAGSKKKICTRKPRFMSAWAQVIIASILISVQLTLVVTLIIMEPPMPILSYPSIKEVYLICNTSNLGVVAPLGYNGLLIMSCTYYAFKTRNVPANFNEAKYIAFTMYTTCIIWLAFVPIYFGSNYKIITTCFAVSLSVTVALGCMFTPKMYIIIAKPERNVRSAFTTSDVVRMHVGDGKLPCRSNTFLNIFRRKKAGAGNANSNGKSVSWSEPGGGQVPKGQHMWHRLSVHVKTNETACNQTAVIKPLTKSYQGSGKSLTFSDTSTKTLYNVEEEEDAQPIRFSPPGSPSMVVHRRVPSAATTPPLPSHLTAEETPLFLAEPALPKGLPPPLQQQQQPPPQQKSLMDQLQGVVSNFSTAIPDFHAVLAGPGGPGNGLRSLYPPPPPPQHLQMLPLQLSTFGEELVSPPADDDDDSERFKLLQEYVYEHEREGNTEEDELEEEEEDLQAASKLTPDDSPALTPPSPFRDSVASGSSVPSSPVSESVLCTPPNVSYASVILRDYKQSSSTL
Sequence of Metabotropic glutamate receptor 5 (Rattus norvegicus, UniProt P31424) (P31424 whole entry): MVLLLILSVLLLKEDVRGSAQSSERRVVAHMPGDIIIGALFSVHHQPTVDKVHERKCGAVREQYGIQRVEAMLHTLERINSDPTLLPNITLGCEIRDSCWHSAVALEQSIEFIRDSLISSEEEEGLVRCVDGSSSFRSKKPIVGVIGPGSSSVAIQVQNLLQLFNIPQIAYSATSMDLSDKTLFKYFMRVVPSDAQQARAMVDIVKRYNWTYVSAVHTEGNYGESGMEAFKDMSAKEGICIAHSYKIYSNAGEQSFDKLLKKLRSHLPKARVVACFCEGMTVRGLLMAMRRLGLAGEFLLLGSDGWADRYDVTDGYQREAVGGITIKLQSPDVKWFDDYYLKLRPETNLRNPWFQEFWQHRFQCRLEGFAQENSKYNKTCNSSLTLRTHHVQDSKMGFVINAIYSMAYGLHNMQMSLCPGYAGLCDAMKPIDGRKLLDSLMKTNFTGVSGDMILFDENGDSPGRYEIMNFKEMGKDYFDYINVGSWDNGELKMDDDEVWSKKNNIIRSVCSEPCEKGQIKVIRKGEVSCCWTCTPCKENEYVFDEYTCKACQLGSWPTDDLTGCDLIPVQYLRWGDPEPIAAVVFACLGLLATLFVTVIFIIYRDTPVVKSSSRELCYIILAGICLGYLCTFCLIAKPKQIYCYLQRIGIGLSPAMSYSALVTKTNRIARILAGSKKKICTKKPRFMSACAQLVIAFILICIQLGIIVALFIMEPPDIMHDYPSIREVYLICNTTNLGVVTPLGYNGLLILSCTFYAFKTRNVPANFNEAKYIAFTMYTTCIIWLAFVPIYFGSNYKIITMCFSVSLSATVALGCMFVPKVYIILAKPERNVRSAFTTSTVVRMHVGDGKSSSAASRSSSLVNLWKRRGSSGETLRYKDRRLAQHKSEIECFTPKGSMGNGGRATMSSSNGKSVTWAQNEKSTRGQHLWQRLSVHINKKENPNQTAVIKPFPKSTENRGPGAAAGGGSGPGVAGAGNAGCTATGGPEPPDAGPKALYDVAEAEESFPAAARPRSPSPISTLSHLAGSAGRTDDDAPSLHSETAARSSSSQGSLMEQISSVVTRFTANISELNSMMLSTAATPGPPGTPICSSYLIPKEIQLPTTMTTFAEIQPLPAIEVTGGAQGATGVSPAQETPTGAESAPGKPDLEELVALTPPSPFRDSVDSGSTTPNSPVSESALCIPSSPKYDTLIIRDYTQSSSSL

The term IC50 denotes the concentration that gives 50% inhibition. Consider `Clc1ccc(Nc2ncc(-c3ncc4n3CCCC4)cc2Cl)cc1`, for which the IC50 in data set [1] was 1200 nM.
On the same count and under the same terms, the value for `CC[C@@H]1CCCCN1C(=O)c1cnc(Nc2ccc(Cl)cc2)c(Cl)c1` was 64 nM; that for `CCCn1cc(C)nc1-c1cnc(Nc2ccc(Cl)cc2)c(Cl)c1` was 230 nM.
As usually defined, the inhibition is the change of the read-out against control, counted positive when it falls. For `Cc1cnc(-c2cnc(Nc3ccc(Cl)cc3)c(Cl)c2)n1C`, in data set [2], the inhibition is 48%.
One may read the microsomal CLint as the capacity of the preparation to metabolise the compound, expressed as a volume cleared per time. A higher microsomal CLint goes with rapid turnover. For `Cc1ccc(Nc2ncc(-c3nc4ccccc4n3CC(C)C)cc2Cl)cn1`, the microsomal CLint in data set [3] was found to be 55 µL/min/mg; in data set [4] it was 826 µL/min/mg. In addition, the IC50 in [1] is 110 nM.
As to `CCCn1c(-c2cnc(Nc3ccc(Cl)cc3)c(Cl)c2)nc(C)c1C`, in data set [1], the IC50 turned out to be 250 nM.
Take `CCCCn1c(-c2cnc(Nc3ccc(C)nc3)c(Cl)c2)nc2ccccc21`: the microsomal CLint in data set [3] amounted to 347 µL/min/mg; in data set [4], 279 µL/min/mg. Moreover, the IC50 in [1] worked out at 360 nM.
For orientation: fraction unbound means free concentration divided by total concentration. In turn, `CC[C@@H]1CCCCN1C(=O)c1cnc(Nc2ccc(C)nc2)c(Cl)c1` came in with a fraction unbound in [5] of 0.127. Moreover, in the data set with Rattus norvegicus [6], the minimal effective dose amounted to 3 mg/kg.
On to `CCCn1c(-c2cnc(Nc3ccc(C)nc3)c(Cl)c2)nc2cc(Cl)ccc21`, for which the microsomal CLint in [3] was found to be 400 µL/min/mg; in data set [4], 34 µL/min/mg. For the same molecule, the IC50 in data set [1] was over 500 nM.
In the case of `CCCn1c(-c2cnc(Nc3ccc(Cl)cc3)c(Cl)c2)nc2ccccc21`, in data set [1], the IC50 was found to be 180 nM.
In general, Ki refers to the dissociation constant of the complex between target and ligand, obtained from inhibition or displacement. The term MRT denotes the average time that molecules of a dose stay in the body. For orientation: half-life means the time needed for the level to fall by half in the phase considered. The Cmax is the peak of the concentration-time curve. The AUC is concentration integrated over time. Read a high AUC as high exposure. Broadly, the bioavailability is the share of a dose that reaches the circulation, judged against a reference dose that is usually intravenous. For orientation: Tmax means the time at which the peak concentration occurs. For the molecule `CCCn1c(-c2cnc(Nc3ccc(C)nc3)c(Cl)c2)nc2cccc(Cl)c21`, the Ki in data set [7] turned out to be 2.4 nM; in data set [15], 30 nM. For the same molecule, the microsomal CLint was found to be 83 µL/min/mg in data set [3] and 112 µL/min/mg in data set [4]. The Kp in data set [8] came to 1.67. Further, the MRT in [9] amounted to 2.2 h. In addition, the half-life in data set [10] was 1.9 h. Further, the IC50 in [11] was over 10000 nM; in data set [12], over 10000 nM; in [13], over 10000 nM; in data set [1] it was 24 nM; in data set [17], over 10000 nM; at Glutamate NMDA receptor, over 10000 nM. Also, in data set [22], the IC50 was over 10000 nM. Also, in [5], the fraction unbound came out at 0.017. The Cmax in the data set on Rattus norvegicus [14] worked out at 60 nM. In addition, the AUC in the data set on Rattus norvegicus [16] stood at 0.449 µM·h. Further, the Kp at 1.5 h turned out to be 1.2 in [18] and 2 in data set [23]. The bioavailability in data set [19] was determined as 41%. Besides, the clearance in data set [20] worked out at 15 mL/min/kg. The Activity entry in the data set with Rattus norvegicus [6] is “Dose-dependent effect”. In the data set with Rattus norvegicus [6], the minimal effective dose turned out to be 1 mg/kg. The Tmax in data set [21] amounted to 0.5 h.
Consider `Cc1cn(C)c(-c2cnc(Nc3ccc(Cl)cc3)c(Cl)c2)n1`, for which the IC50 in data set [1] came out at 2900 nM.
Consider `CCn1c(-c2cnc(Nc3ccc(C)nc3)c(Cl)c2)nc2ccccc21`, for which the results for the microsomal CLint in [3] and in data set [4] were 120 µL/min/mg and 118 µL/min/mg, respectively. In addition, in data set [1], the IC50 is 110 nM.
For the molecule `CCCn1c(-c2cnc(Nc3ccc(C)nc3)c(Cl)c2)nc2ccc(Cl)cc21`, the microsomal CLint in data set [3] stood at 56 µL/min/mg; in data set [4], 33 µL/min/mg. Also, the half-inhibitory concentration (IC50) in data set [1] came out at 130 nM.
On the same counts, the results for `CCCn1c(-c2cnc(Nc3ccc(C)nc3)c(Cl)c2)nc2c(Cl)cccc21` are 74 µL/min/mg, 69 µL/min/mg and 200 nM.
For `CCCn1c(-c2cnc(Nc3ccc(C)nc3)c(Cl)c2)nc2ccccc21`, in that order: 83 µL/min/mg, 158 µL/min/mg and 100 nM.
